Consider six compounds from ChEMBL document CHEMBL4828711, “Development of a selective matrix metalloproteinase 13 (MMP-13) inhibitor for the treatment of Osteoarthritis” (Eur J Med Chem, 2021).

As a reminder, the IC50 is the concentration that inhibits the measured activity by half.

Data set [1] concerns the target T1, Collagenase 3 (Homo sapiens, UniProt P45452). The experiment in a line: Inhibition of MMP13 (unknown origin). In short, it runs like this:
(§1)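 FRET assay with the catalytic domain of recombinant human MMP and a 5-FAM/QXL520 peptide substrate. Buffer was HEPES pH 7.5 with CaCl2, 0.01% Brij-35, 0.1 mg/ml BSA and 5% DMSO. Enzyme and compound were preincubated 10 min, then substrate was added. Fluorescence (ex 490/em 520 nm) was read every 5 min for 2 h at room temperature, and the initial linear slope was used. Curves had 12 doses, 3-fold dilutions from 100 μM, run in duplicate and averaged.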

Data set [2] in a line: Stability in rat liver microsomes. The format is ADME, Microsome. In short, it runs like this:
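Rat liver microsomes at 0.3 mg/ml protein with 1 μM compound, in 100 mM potassium phosphate pH 7.4, 2 mM NADPH, 3 mM MgCl2. Incubated in duplicate for 60 min at 37 °C with shaking, with a duplicate NADPH-free control. Sampled at T=0 and 60 min into cold acidified acetonitrile with internal standards. Percent parent remaining measured by LC-MS/MS (ESI, MRM).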

A short description of data set [3]: Stability in rat liver microsomes assessed as parent compound remaining at 1 uM measured after 60 mins in presence of NADPH by LC-MS/MS analysis. The format is ADME, Microsome. The note with it: read-out: Stability. A digest of the protocol:
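Compound at 1 μM was incubated with 0.3 mg/ml rat liver microsomes in 100 mM potassium phosphate pH 7.4 with 2 mM NADPH and 3 mM MgCl2, in duplicate at 37 °C for 60 min. A control without NADPH was run alongside. Samples at 0 and 60 min were quenched in cold acidified acetonitrile with internal standards, and percent parent remaining was measured by LC-MS/MS.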
For orientation: Microsomes from liver hold many membrane-bound enzymes, among them those of drug oxidation.

The subject of data set [4] is Rattus norvegicus. As to the kind of experiment: Chondro-protective activity in MIA-induced Sprague-Dawley rat osteoarthritis model assessed as reduction of bone resorption in lateral femoral condyle at 0.06 mg, ia administered once per week for 3 weeks starting from 5 days post MIA treatment and measured after 26 days post MIA injection. The class given is functional. Also noted: scale not given: the % may be the effect or the level left. In short, it runs like this: (§2)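 Male Sprague-Dawley rats (175–200 g) received 2 mg MIA in 40 μl into the right knee. Saline suspensions were given intra-articularly on days 5, 12 and 19, with 8 rats per group and 5 naive rats. Right knees were taken on day 26, then formalin-fixed, decalcified, paraffin-sectioned and toluidine blue-stained. A veterinary pathologist scored cell loss (area without viable chondrocytes), proteoglycan loss (staining intensity), bone resorption and osteophytes. Statistics were ANOVA or Kruskal-Wallis with post-tests versus vehicle.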

The subject of data set [5] is Rattus norvegicus. The experiment in a line: Chondro-protective activity in MIA-induced Sprague-Dawley rat osteoarthritis model assessed as reduction of osteophyte score at 0.06 mg, ia administered once per week for 3 weeks starting from 5 days post MIA treatment and measured after 26 days post MIA injection. The format is functional. More on the design: scale not given: the % may be the effect or the level left. In short, it runs like this: as §2

Data set [6] has as its system Rattus norvegicus. The experiment in a line: Chondro-protective activity in MIA-induced Sprague-Dawley rat osteoarthritis model assessed as reduction of cell loss at 0.06 mg, ia administered once per week for 3 weeks starting from 5 days post MIA treatment and measured after 26 days post MIA injection. The class given is functional, organism-based. A digest of the protocol:
as §2

In data set [7] the test system is Rattus norvegicus. The experiment in a line: Chondro-protective activity in MIA-induced Sprague-Dawley rat osteoarthritis model assessed as reduction of bone resorption in medial femoral condyle at 0.06 mg, ia administered once per week for 3 weeks starting from 5 days post MIA treatment and measured after 26 days post MIA injection. More on the design: scale not given: the % may be the effect or the level left. The format is functional. In short, it runs like this: as §2

In data set [8] the test system is Rattus norvegicus. The experiment in a line: Chondro-protective activity in MIA-induced Sprague-Dawley rat osteoarthritis model assessed as reduction of bone resorption in tibia at 0.06 mg, ia administered once per week for 3 weeks starting from 5 days post MIA treatment and measured after 26 days post MIA injection. The class given is functional. Also noted: scale not given: the % may be the effect or the level left. A digest of the protocol:
as §2

For data set [9], the system named is Rattus norvegicus. The experiment in a line: Chondro-protective activity in MIA-induced Sprague-Dawley rat osteoarthritis model assessed as reduction in cell loss on lateral tibial plateau at 1 mg, ia administered once per week for 3 weeks starting from 5 days post MIA treatment and measured after 26 days post MIA injection. The class given is functional. Also noted: scale not given: the % may be the effect or the level left. In short, it runs like this:
as §2

Data set [10] concerns the target T2, Matrilysin (Homo sapiens, UniProt P09237).
T2 sequence (P09237 whole entry): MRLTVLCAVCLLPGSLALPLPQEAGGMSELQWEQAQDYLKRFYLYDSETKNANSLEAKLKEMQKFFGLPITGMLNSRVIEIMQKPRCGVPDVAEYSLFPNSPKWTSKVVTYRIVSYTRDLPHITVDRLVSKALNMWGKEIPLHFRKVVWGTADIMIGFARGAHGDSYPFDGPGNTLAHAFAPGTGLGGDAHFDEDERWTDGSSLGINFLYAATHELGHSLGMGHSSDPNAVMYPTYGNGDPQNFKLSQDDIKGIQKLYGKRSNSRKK
The experiment in a line: Inhibition of recombinant human MMP7 using QXL520-gamma-Abu-Pro-Cha-Abu-Smc-His-Ala-Dab(5-FAM)-Ala-Lys-NH2 as substrate measured every 5 mins for 2 hrs by FRET assay. A digest of the protocol:
as §1

Data set [11] has as its target Macrophage metalloelastase (Homo sapiens, UniProt P39900). As to the kind of experiment: Inhibition of recombinant human MMP12 using QXL520-gamma-Abu-Pro-Cha-Abu-Smc-His-Ala-Dab(5-FAM)-Ala-Lys-NH2 as substrate measured every 5 mins for 2 hrs by FRET assay. A digest of the protocol:
as §1

The target in data set [12] is T3, Interstitial collagenase (Homo sapiens, UniProt P03956).
T3 sequence (P03956 whole entry): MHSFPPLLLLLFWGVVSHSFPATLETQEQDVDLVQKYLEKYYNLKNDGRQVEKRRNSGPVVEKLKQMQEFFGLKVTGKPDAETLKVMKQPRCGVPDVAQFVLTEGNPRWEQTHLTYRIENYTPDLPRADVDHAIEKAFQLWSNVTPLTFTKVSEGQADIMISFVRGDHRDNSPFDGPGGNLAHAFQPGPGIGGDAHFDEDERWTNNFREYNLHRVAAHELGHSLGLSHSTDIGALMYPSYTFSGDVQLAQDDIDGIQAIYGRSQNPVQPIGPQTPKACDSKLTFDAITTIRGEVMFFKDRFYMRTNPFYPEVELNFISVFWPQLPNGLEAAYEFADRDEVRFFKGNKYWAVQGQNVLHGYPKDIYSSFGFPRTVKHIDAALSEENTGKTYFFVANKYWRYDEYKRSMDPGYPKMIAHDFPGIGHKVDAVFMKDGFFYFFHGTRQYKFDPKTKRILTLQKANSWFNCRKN
The experiment in a line: Inhibition of recombinant human MMP1 using QXL520-gamma-Abu-Pro-Cha-Abu-Smc-His-Ala-Dab(5-FAM)-Ala-Lys-NH2 as substrate measured every 5 mins for 2 hrs by FRET assay. In short, it runs like this:
as §1

Data set [13] deals with Matrix metalloproteinase-9 (Homo sapiens, UniProt P14780). As to the kind of experiment: Inhibition of recombinant human MMP9 using QXL520-gamma-Abu-Pro-Cha-Abu-Smc-His-Ala-Dab(5-FAM)-Ala-Lys-NH2 as substrate measured every 5 mins for 2 hrs by FRET assay. In short, it runs like this: as §1
The target of data set [14] is T1, Collagenase 3. As to the kind of experiment: Inhibition of recombinant human MMP13 using QXL520-gamma-Abu-Pro-Cha-Abu-Smc-His-Ala-Dab(5-FAM)-Ala-Lys-NH2 as substrate measured every 5 mins for 2 hrs by FRET assay. A digest of the protocol: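 Catalytic domain of human recombinant MMP-13. Buffer: HEPES pH 7.5, CaCl2, 0.01% Brij-35, 0.1 mg/ml BSA and 5% DMSO. Compound was preincubated with enzyme for 10 min before substrate addition. Fluorescence (ex 490, em 520 nm) was read at room temperature. IC50 came from initial linear slopes over 12 doses, 3-fold dilutions from 100 μM, in duplicate, reported as the mean.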

Data set [15] concerns the target Stromelysin-2 (Homo sapiens, UniProt P09238). As to the kind of experiment: Inhibition of recombinant human MMP10 using QXL520-gamma-Abu-Pro-Cha-Abu-Smc-His-Ala-Dab(5-FAM)-Ala-Lys-NH2 as substrate measured every 5 mins for 2 hrs by FRET assay.
Data set [16] addresses Neutrophil collagenase (Homo sapiens, UniProt P22894). The experiment in a line: Inhibition of recombinant human MMP8 using QXL520-gamma-Abu-Pro-Cha-Abu-Smc-His-Ala-Dab(5-FAM)-Ala-Lys-NH2 as substrate measured every 5 mins for 2 hrs by FRET assay. A digest of the protocol:
as §1

Data set [17] concerns Rattus norvegicus. As to the kind of experiment: Chondro-protective activity in MIA-induced Sprague-Dawley rat osteoarthritis model assessed as reduction in proteoglycan loss on MTP at 1 mg, ia administered once per week for 3 weeks starting from 5 days post MIA treatment and measured after 26 days post MIA injection. Also noted: scale not given: the % may be the effect or the level left. The format is functional. A digest of the protocol: as §2

Data set [18] has as its system Rattus norvegicus. As to the kind of experiment: Chondro-protective activity in MIA-induced Sprague-Dawley rat osteoarthritis model assessed as reduction in proteoglycan loss on LTP at 1 mg, ia administered once per week for 3 weeks starting from 5 days post MIA treatment and measured after 26 days post MIA injection. The class given is functional. Also noted: scale not given: the % may be the effect or the level left. In short, it runs like this: as §2

Data set [19] deals with 72 kDa type IV collagenase (Homo sapiens, UniProt P08253). The experiment in a line: Inhibition of recombinant human MMP2 using QXL520-gamma-Abu-Pro-Cha-Abu-Smc-His-Ala-Dab(5-FAM)-Ala-Lys-NH2 as substrate measured every 5 mins for 2 hrs by FRET assay. In short, it runs like this:
as §1

For data set [20], the target named is Stromelysin-1 (Homo sapiens, UniProt P08254). The experiment in a line: Inhibition of recombinant human MMP3 using QXL520-gamma-Abu-Pro-Cha-Abu-Smc-His-Ala-Dab(5-FAM)-Ala-Lys-NH2 as substrate measured every 5 mins for 2 hrs by FRET assay. In short, it runs like this:
as §1

Data set [21] deals with Rattus norvegicus. The experiment in a line: Chondro-protective activity in MIA-induced Sprague-Dawley rat osteoarthritis model assessed as reduction in proteoglycan loss on LFC at 1 mg, ia administered once per week for 3 weeks starting from 5 days post MIA treatment and measured after 26 days post MIA injection. The class given is functional. More on the design: scale not given: the % may be the effect or the level left. In short, it runs like this: as §2

The target of data set [22] is Matrix metalloproteinase-14 (Homo sapiens, UniProt P50281). The experiment in a line: Inhibition of recombinant human MMP14 using QXL520-gamma-Abu-Pro-Cha-Abu-Smc-His-Ala-Dab(5-FAM)-Ala-Lys-NH2 as substrate measured every 5 mins for 2 hrs by FRET assay. In short, it runs like this:
as §1

The source made the active and inactive calls. The calls are words filed in the database; no cut-off is given here.

Sequence of Neutrophil collagenase (P22894 whole entry): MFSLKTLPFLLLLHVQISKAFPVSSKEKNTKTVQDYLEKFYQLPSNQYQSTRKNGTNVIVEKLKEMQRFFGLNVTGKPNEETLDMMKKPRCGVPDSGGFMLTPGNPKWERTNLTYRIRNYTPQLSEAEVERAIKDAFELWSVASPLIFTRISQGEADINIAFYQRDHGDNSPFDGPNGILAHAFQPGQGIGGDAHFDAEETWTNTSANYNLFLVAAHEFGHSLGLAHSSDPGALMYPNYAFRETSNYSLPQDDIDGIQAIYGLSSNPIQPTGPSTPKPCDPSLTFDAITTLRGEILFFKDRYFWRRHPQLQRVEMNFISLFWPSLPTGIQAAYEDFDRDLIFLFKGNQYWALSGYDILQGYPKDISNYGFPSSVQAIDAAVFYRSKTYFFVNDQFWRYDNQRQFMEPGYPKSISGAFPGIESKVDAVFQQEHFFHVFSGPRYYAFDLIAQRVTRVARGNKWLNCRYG
Sequence of Stromelysin-1 (P08254 whole entry): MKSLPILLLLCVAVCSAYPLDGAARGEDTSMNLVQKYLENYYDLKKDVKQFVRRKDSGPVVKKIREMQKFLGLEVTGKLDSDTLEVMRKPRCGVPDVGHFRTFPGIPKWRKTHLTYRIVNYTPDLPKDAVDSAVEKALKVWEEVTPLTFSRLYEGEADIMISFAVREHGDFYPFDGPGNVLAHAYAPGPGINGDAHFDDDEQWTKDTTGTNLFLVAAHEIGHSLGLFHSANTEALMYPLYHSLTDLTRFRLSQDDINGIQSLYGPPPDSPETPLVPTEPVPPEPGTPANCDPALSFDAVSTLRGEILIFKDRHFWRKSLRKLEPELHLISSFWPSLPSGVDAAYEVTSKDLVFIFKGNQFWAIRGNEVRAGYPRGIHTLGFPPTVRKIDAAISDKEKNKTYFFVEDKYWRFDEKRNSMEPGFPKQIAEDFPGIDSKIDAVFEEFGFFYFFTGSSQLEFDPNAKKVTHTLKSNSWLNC
Sequence of Matrix metalloproteinase-9 (P14780 whole entry, the tested form may be a part): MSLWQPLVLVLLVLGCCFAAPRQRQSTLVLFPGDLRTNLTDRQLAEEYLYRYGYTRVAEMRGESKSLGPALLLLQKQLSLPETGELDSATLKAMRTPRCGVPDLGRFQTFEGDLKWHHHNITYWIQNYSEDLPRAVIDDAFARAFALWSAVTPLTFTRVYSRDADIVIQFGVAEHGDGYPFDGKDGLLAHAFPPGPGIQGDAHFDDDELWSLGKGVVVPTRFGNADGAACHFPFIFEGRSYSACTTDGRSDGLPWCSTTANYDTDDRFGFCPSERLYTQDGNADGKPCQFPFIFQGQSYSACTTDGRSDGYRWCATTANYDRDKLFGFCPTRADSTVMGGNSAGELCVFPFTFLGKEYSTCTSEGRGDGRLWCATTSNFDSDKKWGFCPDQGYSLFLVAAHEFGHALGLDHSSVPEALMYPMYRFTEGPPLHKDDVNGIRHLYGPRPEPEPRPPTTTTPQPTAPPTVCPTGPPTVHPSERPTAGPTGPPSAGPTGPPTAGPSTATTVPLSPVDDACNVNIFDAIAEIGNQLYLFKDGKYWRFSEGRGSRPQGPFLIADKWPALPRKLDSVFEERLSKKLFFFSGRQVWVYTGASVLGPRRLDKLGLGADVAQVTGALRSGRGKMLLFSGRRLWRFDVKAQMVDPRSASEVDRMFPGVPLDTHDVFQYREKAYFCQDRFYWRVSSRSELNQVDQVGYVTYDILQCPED
Sequence of Macrophage metalloelastase (P39900 whole entry): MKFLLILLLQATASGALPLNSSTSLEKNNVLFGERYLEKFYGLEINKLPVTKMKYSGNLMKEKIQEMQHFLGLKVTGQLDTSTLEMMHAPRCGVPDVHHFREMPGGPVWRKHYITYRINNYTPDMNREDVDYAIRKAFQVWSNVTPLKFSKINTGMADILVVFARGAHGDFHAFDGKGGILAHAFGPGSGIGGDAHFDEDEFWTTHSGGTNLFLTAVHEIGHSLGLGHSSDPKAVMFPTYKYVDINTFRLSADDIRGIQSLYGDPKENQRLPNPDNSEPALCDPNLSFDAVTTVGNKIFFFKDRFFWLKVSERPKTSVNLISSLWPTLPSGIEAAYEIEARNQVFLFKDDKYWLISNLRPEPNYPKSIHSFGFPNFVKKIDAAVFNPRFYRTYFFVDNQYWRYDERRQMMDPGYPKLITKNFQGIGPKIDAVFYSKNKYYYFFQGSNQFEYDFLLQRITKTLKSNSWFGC
Sequence of Stromelysin-2 (P09238 whole entry): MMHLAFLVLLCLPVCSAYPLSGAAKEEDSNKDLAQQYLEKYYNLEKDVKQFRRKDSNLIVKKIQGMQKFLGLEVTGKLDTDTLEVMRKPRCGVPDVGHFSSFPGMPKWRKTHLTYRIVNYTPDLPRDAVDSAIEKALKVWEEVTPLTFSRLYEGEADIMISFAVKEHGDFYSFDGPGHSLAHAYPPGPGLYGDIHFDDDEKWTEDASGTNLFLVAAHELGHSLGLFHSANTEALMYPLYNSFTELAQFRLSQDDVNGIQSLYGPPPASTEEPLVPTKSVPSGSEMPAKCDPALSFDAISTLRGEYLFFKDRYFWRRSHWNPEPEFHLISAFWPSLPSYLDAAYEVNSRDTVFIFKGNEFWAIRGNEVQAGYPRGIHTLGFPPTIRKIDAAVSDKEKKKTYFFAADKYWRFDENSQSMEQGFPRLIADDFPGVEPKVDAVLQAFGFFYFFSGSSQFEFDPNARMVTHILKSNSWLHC
Sequence of 72 kDa type IV collagenase (P08253 whole entry): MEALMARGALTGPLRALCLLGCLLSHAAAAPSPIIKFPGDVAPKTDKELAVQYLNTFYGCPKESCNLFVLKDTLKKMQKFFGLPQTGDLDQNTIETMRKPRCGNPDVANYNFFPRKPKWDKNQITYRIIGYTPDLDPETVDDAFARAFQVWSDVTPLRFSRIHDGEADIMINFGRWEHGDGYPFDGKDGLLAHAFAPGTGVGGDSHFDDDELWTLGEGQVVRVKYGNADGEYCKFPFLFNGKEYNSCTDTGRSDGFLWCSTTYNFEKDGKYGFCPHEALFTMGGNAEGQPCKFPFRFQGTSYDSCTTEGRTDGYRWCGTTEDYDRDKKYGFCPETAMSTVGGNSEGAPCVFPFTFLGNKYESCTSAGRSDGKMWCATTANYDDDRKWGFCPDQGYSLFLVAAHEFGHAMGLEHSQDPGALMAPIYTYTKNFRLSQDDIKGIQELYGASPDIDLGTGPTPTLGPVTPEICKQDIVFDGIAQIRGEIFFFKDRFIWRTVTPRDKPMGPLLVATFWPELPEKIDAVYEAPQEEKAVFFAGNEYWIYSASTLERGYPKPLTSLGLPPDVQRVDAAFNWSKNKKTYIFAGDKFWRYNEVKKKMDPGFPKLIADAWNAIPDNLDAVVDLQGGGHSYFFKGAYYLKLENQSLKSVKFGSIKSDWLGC

Consider `C[C@H](NC(=O)c1cc(C(=O)NCc2ccc(-c3nnn[nH]3)cc2)ncn1)c1ccccc1`, for which the concentration for half-maximal inhibition (IC50) in data set [1] is below 0.01 µM.

`Cc1cc(CNC(=O)c2cc(C(=O)NCc3ccc(F)c(C)c3)ncn2)ccc1F` gave a Stability in [2] of 0.6%.

`C[C@@H](NC(=O)c1cc(C(=O)NCc2ccc(-c3nnn[nH]3)cc2)ncn1)c1ccccc1` came in with an IC50 in data set [1] above 0.1 µM.

Regarding `Cc1cc(CNC(=O)c2cc(C(=O)NCc3ccc(C(=O)O)cc3)ncn2)ccc1F`, the remaining at 1 h, 1 µM in [3] was 90%.

Regarding `C[C@]12C=CC(=O)C=C1CC[C@H]1[C@@H]3C[C@@H](O)[C@](O)(C(=O)CO)[C@@]3(C)C[C@H](O)[C@@]12F` [TRIAMCINOLONE], the Activity in data set [4] is listed as 49%; in [5] it was 40%; in [7], 49%; in [8], 34%. Besides, the result in [6] was inactive.

As for `[2H]C([2H])(NC(=O)c1cc(C(=O)NCc2ccc(F)c(C)c2)ncn1)c1ccc(C(=O)O)cc1`, the Activity is listed as 8% in data set [9], 15% in data set [17], 15% in [18] and 15% in data set [21]. Moreover, the IC50 is above 100 µM in [10]; above 100 µM in data set [11]; above 100 µM in data set [12]; 74 µM in data set [13]; 0.0048 µM in data set [14]; 1 µM in data set [15]. Besides, the IC50 was 98 µM in [16], above 100 µM in [19], above 100 µM in data set [20] and above 100 µM in data set [22]. Also, in data set [3], the remaining at 1 h, 1 µM is 99%.
